From publication PMC11338093 (ESMO Open, 2024)

Key:
[1] = tested on: subjects with advanced solid tumors; test: APG-1387 monotherapy phase I trial: safety; format: in vivo, human
How it was run: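 3+3 escalation of 0.3, 0.6, 4.0, 7.0, 12, 20, 30 and 45 mg, given as 30-min i.v. infusion on D1/8/15 with a 1-week rest per 28-day cycle. Safety was monitored by vitals, examination, haematology, biochemistry, thyroid, coagulation and ECG. AEs were graded by CTCAE 4.0 from consent to 90 days after last dose. DLTs were predefined drug-related grade ≥3–4 toxicities in cycle 1. MTD was the level below that with DLTs in ≥2 of 6 subjects.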

advanced solid tumors = test: APG-1387 monotherapy phase I trial: antitumor activity; format: in vivo, human
[2] = APG-1387 monotherapy phase I trial: plasma pharmacokinetics; format: in vivo, human
[3] = tested on: IFN-γ, IL-12/IL-23p40, IL-5, and IL-6; test: Combination trial: plasma cytokines; format: in vivo, human; conditions: 4 and 24 h after APG-1387 dosing, 16 subjects
How it was run: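 Combination regimen: toripalimab 240 mg i.v. Q3W with the test compound i.v. weekly on D1/8 or D1/8/15. Plasma was collected on C1D1 pre-dose, at 4 and 24 h after the first test compound dose, and on C2D1 and C3D1 before toripalimab. Cytokines were measured by Meso Scale Discovery assay. Post-dose IFN-γ, IL-12, IL-5 and IL-6 were normalised to each subject's baseline.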

[4] = tested on: NK cell (CD3, −CD16+, and CD56+) populations; test: Combination trial: peripheral blood lymphocyte subsets by flow cytometry; format: in vivo, human
How it was run: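 Combination regimen: toripalimab 240 mg i.v. Q3W plus test compound i.v., either 20–30 mg on D1/8 (3+3 stage) or 45 mg on D1/8/15 (second stage). Peripheral blood (3 ml) was drawn on C1D1, C2D1, C3D1 and at end of treatment. Lymphocyte subsets were analysed by flow cytometry. Post-dose cell proportions were divided by each subject's baseline.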

[5] = tested on: patients with advanced solid tumors; conditions: cited from earlier work
[6] = tested on: adults with refractory solid tumors or lymphoma; conditions: monotherapy phase I trial; cited from earlier work
[7] = 28 participants, 30- and 45-mg groups

CN[C@@H](C)C(=O)N[C@H]1CN(S(=O)(=O)c2cccc(S(=O)(=O)N3CC[C@H]4CC[C@@H](C(=O)NC(c5ccccc5)c5ccccc5)N4C(=O)[C@@H](NC(=O)[C@H](C)NC)C3)c2)CC[C@H]2CC[C@@H](C(=O)NC(c3ccccc3)c3ccccc3)N2C1=O [APG-1387]
Dose-limiting toxicities (DLT) ([1]; 0.3-45 mg i.v. D1/8/15 of 28-day cycle, 28 subjects): no DLT occurred
Subjects with TRAEs ([1]; 28 participants): 21.4%
TRAE pruritus ([1]; 28 participants, 20-mg group): 3.6%
TRAE elevated ALT [1, 7]: 7.1%
TRAE elevated AST [1, 7]: 7.1%
TRAE asthenia ([1]; 28 participants, 45-mg group): 3.6%
TRAE facial-nerve disorder ([1]; 28 participants, all in 45-mg group): 10.7%
Participants with grade ≥3 TRAE (ALT elevation) ([1]; 28 subjects): 3.6%
Any TRAE, All grade ([1]; all doses, n = 28): 6 (21·4) n (%)
Any TRAE, Grade ≥3 ([1]; all doses, n = 28): 1 (3·6) n (%)
TRAE Alanine aminotransferase elevation, All grade ([1]; all doses, n = 28): 2 (7·1) n (%)
TRAE Alanine aminotransferase elevation, Grade ≥3 ([1]; all doses, n = 28): 1 (3·6) n (%)
TRAE Amylase elevation, All grade ([1]; all doses, n = 28): 0 (0) n (%)
TRAE Amylase elevation, Grade ≥3 ([1]; all doses, n = 28): 0 (0) n (%)
TRAE Aspartate aminotransferase elevation, All grade ([1]; all doses, n = 28): 2 (7·1) n (%)
TRAE Aspartate aminotransferase elevation, Grade ≥3 ([1]; all doses, n = 28): 0 (0) n (%)
TRAE Asthenia, All grade ([1]; all doses, n = 28): 1 (3·6) n (%)
TRAE Asthenia, Grade ≥3 ([1]; all doses, n = 28): 0 (0) n (%)
TRAE Blood creatinine elevation, All grade ([1]; all doses, n = 28): 0 (0) n (%)
TRAE Blood creatinine elevation, Grade ≥3 ([1]; all doses, n = 28): 0 (0) n (%)
TRAE Decreased appetite, All grade ([1]; all doses, n = 28): 0 (0) n (%)
TRAE Decreased appetite, Grade ≥3 ([1]; all doses, n = 28): 0 (0) n (%)
TRAE Facial-nerve disorder, All grade ([1]; all doses, n = 28): 3 (10·7) n (%)
TRAE Facial-nerve disorder, Grade ≥3 ([1]; all doses, n = 28): 0 (0) n (%)
TRAE Headache, All grade ([1]; all doses, n = 28): 0 (0) n (%)
TRAE Headache, Grade ≥3 ([1]; all doses, n = 28): 0 (0) n (%)
TRAE Hypoesthesia, All grade ([1]; all doses, n = 28): 0 (0) n (%)
TRAE Hypoesthesia, Grade ≥3 ([1]; all doses, n = 28): 0 (0) n (%)
TRAE Hypogeusia, All grade ([1]; all doses, n = 28): 0 (0) n (%)
TRAE Hypogeusia, Grade ≥3 ([1]; all doses, n = 28): 0 (0) n (%)
TRAE Hypothyroidism, All grade ([1]; all doses, n = 28): 0 (0) n (%)
TRAE Hypothyroidism, Grade ≥3 ([1]; all doses, n = 28): 0 (0) n (%)
TRAE Immune-mediated pancreatitis, All grade ([1]; all doses, n = 28): 0 (0) n (%)
TRAE Immune-mediated pancreatitis, Grade ≥3 ([1]; all doses, n = 28): 0 (0) n (%)
TRAE Infusion site reaction, All grade ([1]; all doses, n = 28): 0 (0) n (%)
TRAE Infusion site reaction, Grade ≥3 ([1]; all doses, n = 28): 0 (0) n (%)
TRAE Leukopenia, All grade ([1]; all doses, n = 28): 0 (0) n (%)
TRAE Leukopenia, Grade ≥3 ([1]; all doses, n = 28): 0 (0) n (%)
TRAE Lipase elevation, All grade ([1]; all doses, n = 28): 0 (0) n (%)
TRAE Lipase elevation, Grade ≥3 ([1]; all doses, n = 28): 0 (0) n (%)
TRAE Platelet count decrease, All grade ([1]; all doses, n = 28): 0 (0) n (%)
TRAE Platelet count decrease, Grade ≥3 ([1]; all doses, n = 28): 0 (0) n (%)
TRAE Pruritus, All grade ([1]; all doses, n = 28): 1 (3·6) n (%)
TRAE Pruritus, Grade ≥3 ([1]; all doses, n = 28): 0 (0) n (%)
TRAE Rash, All grade ([1]; all doses, n = 28): 0 (0) n (%)
TRAE Rash, Grade ≥3 ([1]; all doses, n = 28): 0 (0) n (%)
Maximum tolerated dose (MTD) ([1]; doses up to 45 mg): not reached
Subjects with treatment-emergent adverse events ([1]; safety population, 28 participants): 89.3%
Disease control rate (DCR) (advanced solid tumors; 23 participants): 21.7%
Best overall response: Complete response (advanced solid tumors; n 23): 0 (0) n (%)
Best overall response: Partial response (advanced solid tumors; n 23): 0 (0) n (%)
Best overall response: Progressive disease (advanced solid tumors; n 23): 18 (78·3) n (%)
Best overall response: Stable disease (advanced solid tumors; n 23): 5 (21·7) n (%)
Disease control rate (advanced solid tumors; n 23): 5 (21·7) n (%)
Objective response rate (advanced solid tumors; n 23): 0 (0) n (%)
Duration of SD with tumor reduction (advanced solid tumors; one individual with CRC, 20-mg group): 16 weeks
Increase of Cmax and AUC0-t with dose ([2]; 0.3-45 mg): approximately dose-proportional
Accumulation after multiple dosing ([2]; QW dosing schedule): No significant accumulation
Mean rate of clearance ([2]; range across doses): 15.9 to 60.7 L/h
Mean steady-state volume of distribution (Vss) ([2]; range across doses): 10.1 to 60.1 L
Mean terminal half-life ([2]; range across doses): 44.5 to 672 min
Median time to maximum plasma concentration (Cmax) ([2]; range across doses, QW i.v. infusion 30 min): 0.25 to 0.50 h
Plasma levels of IFN-γ, IL-12/IL-23p40, IL-5, and IL-6 [3]: significantly increased
NK cell populations in peripheral blood ([4]; 45-mg dose of APG-1387, combination trial): increased
NK cell populations in peripheral blood ([4]; low doses of APG-1387, combination trial): did not change significantly

CN[C@@H](C)C(=O)N[C@H](C(=O)N1CCC[C@H]1c1nc(C(=O)c2ccc(F)cc2)cs1)C1CCCCC1 [LCL161]
Cytokine release syndrome (CRS) ([5]; high doses of 1800, 2100, and 3000 mg): grade 3-4 cytokine release syndrome
CR or PR ([5]; monotherapy phase I trial): no participant had a CR or PR
Subjects with best response of SD ([5]; monotherapy phase I trial): 19%

CC[C@H](NC(=O)[C@H](C)NC)C(=O)N1C[C@@H](O)C[C@H]1Cc1c(-c2[nH]c3cc(F)ccc3c2C[C@@H]2C[C@H](O)CN2C(=O)[C@H](CC)NC(=O)[C@H](C)NC)[nH]c2cc(F)ccc12 [birinapant]
CR or PR [6]: no participant had a CR or PR
Subjects with best response of SD [6]: 28%
